Assay results taken from ChEMBL document CHEMBL3286188 (J Med Chem, 2014).
Calls of active or inactive are those of the source. The rule behind the calls is not given here.

Experiments:
[1] = target: T1, Estrogen receptor (Homo sapiens) (UniProt P03372); assay: Antagonist activity at ER in human MCF7:WS8 cells assessed as inhibition of estradiol-induced cell growth by measuring DNA level after 7 days by fluorescence analysis; type: cell-based; settings: concentration not given here
T1 sequence (whole entry): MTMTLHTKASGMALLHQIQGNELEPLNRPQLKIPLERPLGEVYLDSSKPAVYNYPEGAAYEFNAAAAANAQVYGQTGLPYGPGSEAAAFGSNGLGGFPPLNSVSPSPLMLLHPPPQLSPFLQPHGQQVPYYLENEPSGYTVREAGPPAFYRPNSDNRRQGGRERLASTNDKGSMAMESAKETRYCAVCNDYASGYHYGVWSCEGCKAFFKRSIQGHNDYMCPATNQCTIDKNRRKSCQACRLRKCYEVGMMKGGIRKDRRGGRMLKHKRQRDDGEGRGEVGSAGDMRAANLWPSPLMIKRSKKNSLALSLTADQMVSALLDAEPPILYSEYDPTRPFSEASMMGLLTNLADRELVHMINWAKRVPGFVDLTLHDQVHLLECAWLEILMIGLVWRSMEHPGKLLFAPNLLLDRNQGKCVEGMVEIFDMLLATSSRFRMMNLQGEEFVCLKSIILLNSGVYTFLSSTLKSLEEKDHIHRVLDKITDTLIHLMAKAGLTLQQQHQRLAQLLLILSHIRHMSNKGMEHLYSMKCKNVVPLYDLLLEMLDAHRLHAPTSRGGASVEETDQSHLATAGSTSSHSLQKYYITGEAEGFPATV

[2] = target: T1, Estrogen receptor (Homo sapiens); assay: Agonist activity at ER in human MCF7:WS8 cells assessed as increase in pS2 gene expression at 10^-6 M after 48 hrs by RT-PCR analysis; type: cell-based
How it was run: (§1)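 After 3 days estrogen starvation, MCF-7:WS8 cells were seeded at 300 000 cells/well and treated for 48 h, then harvested in Trizol. pS2, GREB1 and PgR mRNA measured by real-time PCR with primers checked by single-peak dissociation curves.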

[3] = target: T1, Estrogen receptor (Homo sapiens); assay: Agonist activity at ER in human MCF7:WS8 cells assessed as increase in GREB1 gene expression at 10^-6 M after 48 hrs by RT-PCR analysis; type: cell-based; how it was run: as §1
[4] = target: T1, Estrogen receptor (Homo sapiens); assay: Agonist activity at ER in human MCF7:WS8 cells assessed as increase in PgR gene expression at 10^-6 M after 48 hrs by RT-PCR analysis; type: cell-based; how it was run: as §1
[5] = target: T1, Estrogen receptor (Homo sapiens); assay: Antagonist activity at ER in human MCF7:WS8 cells assessed as inhibition of estradiol-induced cell growth by measuring DNA level after 7 days treated at highesy drug concentration by fluorescence analysis; type: cell-based
[6] = target: T1, Estrogen receptor (Homo sapiens); assay: Agonist activity at ER in human MCF7:WS8 cells assessed as cell growth by measuring DNA level at 1.17 X 10^-9 M after 7 days by fluorescence analysis; type: cell-based
How it was run: (§2)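 MCF-7:WS8 cells kept 3 days in phenol red-free RPMI 1640 with 10% charcoal-stripped serum, then seeded at 10 000 cells/well. Next day treated with serial dilutions (10–12 to 10–6 M) or single therapeutic-level concentrations in estrogen-free medium. Medium changed every 2 days, 7 days total, triplicate points.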

[7] = Effect on ER-alpha protein level in human MCF7:WS8 cells at 1 nM after 24 hrs by Western blot analysis; type: functional
How it was run: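 Cells estrogen-starved 3 days in phenol red-free RPMI 1640, 3 million seeded per 10 cm dish, treated 24 h. Lysates (20 μg protein by BCA) run on 4–12% Bis-Tris gels, blotted to nitrocellulose, probed with rabbit anti-ERα and anti-β-actin, detected by ECL. Densitometry normalized to β-actin, background subtracted, vehicle = 100%. Three independent experiments.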

[8] = target: T1, Estrogen receptor (Homo sapiens); assay: Agonist activity at ER in human MCF7:WS8 cells assessed as increase in cell growth by measuring DNA level at 10^-6 M after 7 days by fluorescence analysis; type: cell-based; how it was run: as §2
[9] = target: T1, Estrogen receptor (Homo sapiens); assay: Agonist activity at ER in human MCF7:WS8 cells assessed as cell growth by measuring DNA level at 0.56 X 10^-9 M after 7 days by fluorescence analysis; type: cell-based; how it was run: as §2
[10] = target: T1, Estrogen receptor (Homo sapiens); assay: Antagonist activity at ER in human MCF7:WS8 cells assessed as inhibition of estradiol-induced cell growth by measuring DNA level at 10^-6 M after 7 days by fluorescence analysis; type: cell-based

| inhibition [1] [%] | Activity [2] | Activity [3] | Activity [4] | inhibition [5] [%] | Activity [6] | Activity [8] | Activity [9] | inhibition [10] [%] | Structure (SMILES) | Activity [7] [%] |
| --- | --- | --- | --- | --- | --- | --- | --- | --- | --- | --- |
| 10 | Active | Active | Active | 10 | inactive |  |  |  | CNCCOc1ccc2c(c1)CCCC(c1ccccc1)=C2c1ccc(O)cc1 |  |
|  | Active | Active | Active | 20 |  | Active |  |  | CCOc1ccc2c(c1)CCCC(c1ccccc1)=C2c1ccc(O)cc1 |  |
|  | Active | Active | Active | 20 |  | Active | inactive |  | CN(C)CCOc1ccc2c(c1)CCCC(c1ccccc1)=C2c1ccc(O)cc1 |  |

The next lines start with the compound.

| Structure (SMILES) | inhibition [1] [%] | Activity [2] | Activity [3] | Activity [4] | inhibition [5] [%] | Activity [6] | Activity [8] | Activity [9] | inhibition [10] [%] | Activity [7] [%] |
| --- | --- | --- | --- | --- | --- | --- | --- | --- | --- | --- |
| C[C@]12CC[C@@H]3c4ccc(O)cc4CC[C@H]3[C@@H]1CC[C@@H]2O [ESTRADIOL] |  |  |  |  |  |  |  |  |  | 60 |
| COc1ccc(C2=C(c3ccccc3)CCCc3cc(O)ccc32)cc1 |  | Active | Active | Active | 20 |  | Active |  |  |  |
| COc1ccc2c(c1)CCCC(c1ccccc1)=C2c1ccc(O)cc1 |  | Active | Active | Active | 20 |  | Active |  |  |  |
| CCOc1ccc(C2=C(c3ccccc3)CCCc3cc(O)ccc32)cc1 |  | Active | Active | Active | 20 |  | Active |  | 20 |  |
| CCC(=C(c1ccc(O)cc1)c1ccc(O)cc1)c1ccc(O)cc1 |  | Active | Active | Active | 20 |  |  |  |  |  |
| CCC(=C(c1ccc(O)cc1)c1ccc(O)cc1)c1ccccc1 |  | Active | Active | Active | 20 |  | Active |  |  |  |
